{
  "source": "paper PMC9989852",
  "about": "(Food and chemical toxicology : an international journal …, 2022)",
  "key": {"[1]": {"test_system": "auricular draining lymph nodes (dLNs)", "test": "Draining lymph node phenotyping by flow cytometry after 28-day dermal exposure", "type": "in vivo, B6C3F1 mice", "conditions": "28 days", "in_short": "(§1)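 Female B6C3F1 mice (5/group) received 25 μl/ear daily to the dorsal ears in acetone. About 24 h after the last dose, tissues went into RPMI: both auricular dLNs, half spleen and one ear pinna. Single-cell suspensions were acquired on an LSR II, with populations gated per supplemental strategy and FMO gating controls. Results are mean ± SE, n=5, by one-way ANOVA.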"}, "spleen": {"test_system": "spleen", "test": "Spleen phenotyping by flow cytometry after 28-day dermal exposure", "type": "in vivo, B6C3F1 mice", "conditions": "28 days", "in_short": "as §1"}, "kidney, spleen": {"test_system": "kidney, spleen", "test": "Kidney and spleen histopathology after 28-day dermal exposure", "type": "in vivo, B6C3F1 mice", "conditions": "1.25–5%, 28 days, data not shown", "in_short": "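Female B6C3F1 mice (5/group) received 25 μl/ear on the dorsal ear surfaces daily, with acetone as vehicle. Tissues were formalin-fixed about 24 h after the last dose: liver remainder, half spleen, right kidney and half ear pinna. Sections were paraffin-embedded, cut at 5 μm and stained with H&E. A veterinary pathologist read them per STP guideline and graded 1 (minimal) to 5 (severe) by extent.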"}, "[2]": {"test": "PFAS concentration in serum", "type": "in vivo, B6C3F1 mice", "conditions": "dermal, 28 days", "in_short": "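Serum came by cardiac puncture about 24 h after the final daily ear dose (25 μl/ear, acetone vehicle; female B6C3F1 mice). Samples underwent solid-phase extraction and LC/MS/MS. Short-chain analytes were quantified as linear isomer only; the legacy comparator was quantified as linear plus branched. Data are mean ± SE of 4–5 mice, one-way ANOVA with Dunnett's vs vehicle.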"}, "B6C3F1 mice": {"test_system": "B6C3F1 mice", "test": "Organ weights and body weight after 28-day dermal exposure", "type": "in vivo", "conditions": "28 days"}, "ear pinna": {"test_system": "ear pinna", "test": "Skin", "type": "in vivo, B6C3F1 mice", "conditions": "dermal, 28 days", "in_short": "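Dosing was daily topical to both dorsal ears (25 μl/ear, acetone vehicle) in female B6C3F1 mice. Liver caudate lobe or half ear pinna was stored in RNAlater and homogenized in RLT buffer. RNA was isolated on RNeasy columns with DNase, and 1–2 μg was reverse-transcribed. TaqMan real-time PCR was read as 2−ΔΔCT vs vehicle, normalized to β-actin. Statistics: ANOVA/Dunnett's, or Kruskal-Wallis/Dunn's for unequal variance.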"}},
  "data": [
    {"smiles": "O=C(O)C(F)(F)C(F)(F)C(F)(F)C(F)(F)C(F)(F)F", "note": "[PFHxA, perfluorohexanoic acid]", "values": [
      {"measurement": "dLN B-cells cell number", "setting": "[1]; 1.25%", "result": "28.40 ± 6.63 × 10^5"},
      {"measurement": "dLN B-cells frequency", "setting": "[1]; 1.25%", "result": "18.06 ± 2.12", "unit": "%"},
      {"measurement": "dLN CD4^+ cell number", "setting": "[1]; 1.25%", "result": "5.93 ± 0.59 × 10^6"},
      {"measurement": "dLN CD4^+ frequency", "setting": "[1]; 1.25%", "result": "40.24 ± 1.70", "unit": "%"},
      {"measurement": "dLN CD8^+ cell number", "setting": "[1]; 1.25%", "result": "42.50 ± 4.15 × 10^5"},
      {"measurement": "dLN CD8^+ frequency", "setting": "[1]; 1.25%", "result": "28.94 ± 1.29", "unit": "%"},
      {"measurement": "dLN CD11b+ cell number", "setting": "[1]; 1.25%", "result": "16.20 ±3.71 × 10^4"},
      {"measurement": "dLN CD11b+ frequency", "setting": "[1]; 1.25%", "result": "1.04 ± 0.12", "unit": "%"},
      {"measurement": "dLN CD86 B-cells", "setting": "[1]; 1.25%", "result": "98.74 ±6.64", "unit": "MFI"},
      {"measurement": "dLN CD86 DCs", "setting": "[1]; 1.25%", "result": "11.60 ± 1.51", "unit": "MFI x 10^2"},
      {"measurement": "dLN Dendritic Cells cell number", "setting": "[1]; 1.25%", "result": "29.00 ±2.99 × 10^4"},
      {"measurement": "dLN Dendritic Cells frequency", "setting": "[1]; 1.25%", "result": "2.01 ± 0.22", "unit": "%"},
      {"measurement": "dLN Eosinophils cell number", "setting": "[1]; 1.25%", "result": "96.70 ± 17.60 × 10^2"},
      {"measurement": "dLN MHCII B-cells", "setting": "[1]; 1.25%", "result": "7.07 ± 0.37", "unit": "MFI × 10^2"},
      {"measurement": "dLN MHCII DCs", "setting": "[1]; 1.25%", "result": "57.30 ±2.79", "unit": "MFI × IQ^2"},
      {"measurement": "dLN NK cell number", "setting": "[1]; 1.25%", "result": "11.60 ±0.64 × 10^4"},
      {"measurement": "dLN NK frequency", "setting": "[1]; 1.25%", "result": "0.82 ± 0.08", "unit": "%"},
      {"measurement": "dLN Neutrophils cell number", "setting": "[1]; 1.25%", "result": "18.80 ±5.25 × 10^2"},
      {"measurement": "dLN Total Cellularity", "setting": "[1]; 1.25%", "result": "15.00 ± 1.92 × 10^6"},
      {"measurement": "dLN B-cells cell number", "setting": "[1]; 2.5%", "result": "32.50 ± 3.50 × 10^5"},
      {"measurement": "dLN B-cells frequency", "setting": "[1]; 2.5%", "result": "15.94 ± 0.38", "unit": "%"},
      {"measurement": "dLN CD4^+ cell number", "setting": "[1]; 2.5%", "result": "8.16 ± 0.58 × 10^6"},
      {"measurement": "dLN CD4^+ frequency", "setting": "[1]; 2.5%", "result": "40.56 ± 1.03", "unit": "%"},
      {"measurement": "dLN CD8^+ cell number", "setting": "[1]; 2.5%", "result": "56.80 ± 5.72 × 10^5"},
      {"measurement": "dLN CD8^+ frequency", "setting": "[1]; 2.5%", "result": "27.94 ± 0.36", "unit": "%"},
      {"measurement": "dLN CD11b+ cell number", "setting": "[1]; 2.5%", "result": "25.30 ± 2.29 × 10^4"},
      {"measurement": "dLN CD11b+ frequency", "setting": "[1]; 2.5%", "result": "1.25 ± 0.04", "unit": "%"},
      {"measurement": "dLN CD86 B-cells", "setting": "[1]; 2.5%", "result": "93.54 ± 1.71", "unit": "MFI"},
      {"measurement": "dLN CD86 DCs", "setting": "[1]; 2.5%", "result": "13.20 ± 1.29", "unit": "MFI x 10^2"},
      {"measurement": "dLN Dendritic Cells cell number", "setting": "[1]; 2.5%", "result": "47.00 ± 5.39 × 10^4"},
      {"measurement": "dLN Dendritic Cells frequency", "setting": "[1]; 2.5%", "result": "2.32 ± 0.14", "unit": "%"},
      {"measurement": "dLN Eosinophils cell number", "setting": "[1]; 2.5%", "result": "140.00 ± 17.30 × 10^2"},
      {"measurement": "dLN MHCII B-cells", "setting": "[1]; 2.5%", "result": "7.16 ± 0.11", "unit": "MFI × 10^2"},
      {"measurement": "dLN MHCII DCs", "setting": "[1]; 2.5%", "result": "63.50 ± 5.71", "unit": "MFI × IQ^2"},
      {"measurement": "dLN NK cell number", "setting": "[1]; 2.5%", "result": "19.50 ± 2.26 × 10^4"},
      {"measurement": "dLN NK frequency", "setting": "[1]; 2.5%", "result": "0.95 ± 0.03", "unit": "%"},
      {"measurement": "dLN Neutrophils cell number", "setting": "[1]; 2.5%", "result": "21.50 ± 1.28 × 10^2"},
      {"measurement": "dLN Total Cellularity", "setting": "[1]; 2.5%", "result": "20.30 ± 1.81 × 10^6"},
      {"measurement": "dLN B-cells cell number", "setting": "[1]; 5%", "result": "37.30 ± 1.54 × 10^5"},
      {"measurement": "dLN B-cells frequency", "setting": "[1]; 5%", "result": "17.38 ± 0.94", "unit": "%"},
      {"measurement": "dLN CD4^+ frequency", "setting": "[1]; 5%", "result": "41.58 ± 0.62", "unit": "%"},
      {"measurement": "dLN CD8^+ cell number", "setting": "[1]; 5%", "result": "58.40 ± 4.46 × 10^5"},
      {"measurement": "dLN CD8^+ frequency", "setting": "[1]; 5%", "result": "26.82 ± 0.64", "unit": "%"},
      {"measurement": "dLN CD11b+ cell number", "setting": "[1]; 5%", "result": "26.00 ± 3.54 × 10^4"},
      {"measurement": "dLN CD11b+ frequency", "setting": "[1]; 5%", "result": "1.18 ± 0.11", "unit": "%"},
      {"measurement": "dLN CD86 B-cells", "setting": "[1]; 5%", "result": "101.54 ± 3.64", "unit": "MFI"},
      {"measurement": "dLN CD86 DCs", "setting": "[1]; 5%", "result": "9.15 ± 0.71", "unit": "MFI x 10^2"},
      {"measurement": "dLN Dendritic Cells cell number", "setting": "[1]; 5%", "result": "35.40 ± 5.48 × 10^4"},
      {"measurement": "dLN Dendritic Cells frequency", "setting": "[1]; 5%", "result": "1.60 ± 0.19", "unit": "%"},
      {"measurement": "dLN Eosinophils cell number", "setting": "[1]; 5%", "result": "142.00 ± 22.90 × 10^2"},
      {"measurement": "dLN MHCII B-cells", "setting": "[1]; 5%", "result": "8.02 ± 0.64", "unit": "MFI × 10^2"},
      {"measurement": "dLN NK cell number", "setting": "[1]; 5%", "result": "17.70 ± 2.11 × 10^4"},
      {"measurement": "dLN NK frequency", "setting": "[1]; 5%", "result": "0.80 ± 0.06", "unit": "%"},
      {"measurement": "dLN Neutrophils cell number", "setting": "[1]; 5%", "result": "16.70 ± 2.99 × 10^2"},
      {"measurement": "dLN Total Cellularity", "setting": "[1]; 5%", "result": "21.70 ± 1.26 × 10^6"},
      {"measurement": "spleen MFI of CD86 on B-cells", "setting": "spleen; 2.5%", "result": "increase"},
      {"measurement": "spleen NK cell frequency", "setting": "spleen; 2.5%", "result": "increase"},
      {"measurement": "spleen frequency of CD11b + Ly6C + cells", "setting": "spleen; 2.5%", "result": "significant decrease"},
      {"measurement": "spleen MFI of CD86 on B-cells", "setting": "spleen; 5%", "result": "increase"},
      {"measurement": "spleen frequency of CD11b + Ly6C + cells", "setting": "spleen; 5%", "result": "significant decrease"},
      {"measurement": "microscopic observations in the kidney or the spleen", "setting": "kidney, spleen", "result": "No PFPeA, PFHxA, or PFHpA-related microscopic observations"},
      {"measurement": "PFAS serum concentration vs vehicle", "setting": "[2]; 2.5%", "result": "significant increase"},
      {"measurement": "PFAS serum concentration vs vehicle", "setting": "[2]; 5%", "result": "significant increase"},
      {"measurement": "body weight or overt signs of toxicity", "setting": "B6C3F1 mice; 1.25–5%", "result": "no changes"},
      {"measurement": "Liver weight (% body weight), increase vs vehicle-treated mice", "setting": "B6C3F1 mice; 5%", "result": 9, "unit": "%"},
      {"measurement": "skin Pparδ gene expression", "setting": "ear pinna; 1.25–5%", "result": "no changes"},
      {"measurement": "skin Flg gene expression", "setting": "ear pinna; 2.5%", "result": "increased"},
      {"measurement": "skin Pparγ gene expression", "setting": "ear pinna; 2.5%", "result": "decreased"},
      {"measurement": "skin Flg gene expression", "setting": "ear pinna; 5%", "result": "increased"},
      {"measurement": "skin Lor gene expression", "setting": "ear pinna; 5%", "result": "increased"},
      {"measurement": "skin PPARα gene expression", "setting": "ear pinna; 5%", "result": "decreased"},
      {"measurement": "skin Pparγ gene expression", "setting": "ear pinna; 5%", "result": "decreased"},
      {"measurement": "skin S100a8 gene expression, increase", "setting": "ear pinna; 5%", "result": 16.8, "unit": "fold"}
    ]}
  ]
}
